According to ChEMBL document CHEMBL1909618, “Non-steroidal dissociated glucocorticoid agonists: indoles as A-ring mimetics and function-regulating pharmacophores” (Bioorg Med Chem Lett, 2011):
Activity calls are given as the source filed them. The rule behind the calls is not given here.

Legend:
Glucocorticoid receptor [1] = molecular target: T1, Glucocorticoid receptor (Homo sapiens, UniProt P04150); assay: Agonist activity at glucocorticoid receptor in HFF assessed as inhibition of IL1-induced IL-6 production after 18 to 24 hrs; assay type: functional
T1 sequence (P04150 whole entry): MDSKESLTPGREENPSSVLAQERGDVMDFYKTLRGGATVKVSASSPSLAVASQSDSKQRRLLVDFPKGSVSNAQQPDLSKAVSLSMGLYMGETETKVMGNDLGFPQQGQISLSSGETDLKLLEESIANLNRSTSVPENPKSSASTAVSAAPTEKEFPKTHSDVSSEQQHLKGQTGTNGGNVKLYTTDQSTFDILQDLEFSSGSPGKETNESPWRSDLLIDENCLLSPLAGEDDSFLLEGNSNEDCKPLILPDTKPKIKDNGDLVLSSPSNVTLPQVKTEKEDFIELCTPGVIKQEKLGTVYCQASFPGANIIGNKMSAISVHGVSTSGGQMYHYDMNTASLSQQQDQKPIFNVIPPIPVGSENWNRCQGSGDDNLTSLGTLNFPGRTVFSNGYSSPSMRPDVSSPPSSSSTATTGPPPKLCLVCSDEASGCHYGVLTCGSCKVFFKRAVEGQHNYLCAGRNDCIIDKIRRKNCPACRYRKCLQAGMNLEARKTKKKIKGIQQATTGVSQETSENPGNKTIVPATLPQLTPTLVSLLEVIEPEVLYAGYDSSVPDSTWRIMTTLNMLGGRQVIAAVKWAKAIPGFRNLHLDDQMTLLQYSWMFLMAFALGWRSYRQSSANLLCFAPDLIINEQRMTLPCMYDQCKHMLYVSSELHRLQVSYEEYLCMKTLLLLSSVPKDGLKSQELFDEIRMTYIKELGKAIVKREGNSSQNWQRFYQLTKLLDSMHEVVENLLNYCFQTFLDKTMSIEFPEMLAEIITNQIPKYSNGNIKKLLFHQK

Progesterone receptor = molecular target: T2, Progesterone receptor (Homo sapiens, UniProt P06401); assay: Displacement of tetramethylrhodamine-labeled RU-486 from human recombinant progesterone receptor expressed in baculovirus infected insect cells by fluorescence polarization assay
T2 sequence (P06401 whole entry): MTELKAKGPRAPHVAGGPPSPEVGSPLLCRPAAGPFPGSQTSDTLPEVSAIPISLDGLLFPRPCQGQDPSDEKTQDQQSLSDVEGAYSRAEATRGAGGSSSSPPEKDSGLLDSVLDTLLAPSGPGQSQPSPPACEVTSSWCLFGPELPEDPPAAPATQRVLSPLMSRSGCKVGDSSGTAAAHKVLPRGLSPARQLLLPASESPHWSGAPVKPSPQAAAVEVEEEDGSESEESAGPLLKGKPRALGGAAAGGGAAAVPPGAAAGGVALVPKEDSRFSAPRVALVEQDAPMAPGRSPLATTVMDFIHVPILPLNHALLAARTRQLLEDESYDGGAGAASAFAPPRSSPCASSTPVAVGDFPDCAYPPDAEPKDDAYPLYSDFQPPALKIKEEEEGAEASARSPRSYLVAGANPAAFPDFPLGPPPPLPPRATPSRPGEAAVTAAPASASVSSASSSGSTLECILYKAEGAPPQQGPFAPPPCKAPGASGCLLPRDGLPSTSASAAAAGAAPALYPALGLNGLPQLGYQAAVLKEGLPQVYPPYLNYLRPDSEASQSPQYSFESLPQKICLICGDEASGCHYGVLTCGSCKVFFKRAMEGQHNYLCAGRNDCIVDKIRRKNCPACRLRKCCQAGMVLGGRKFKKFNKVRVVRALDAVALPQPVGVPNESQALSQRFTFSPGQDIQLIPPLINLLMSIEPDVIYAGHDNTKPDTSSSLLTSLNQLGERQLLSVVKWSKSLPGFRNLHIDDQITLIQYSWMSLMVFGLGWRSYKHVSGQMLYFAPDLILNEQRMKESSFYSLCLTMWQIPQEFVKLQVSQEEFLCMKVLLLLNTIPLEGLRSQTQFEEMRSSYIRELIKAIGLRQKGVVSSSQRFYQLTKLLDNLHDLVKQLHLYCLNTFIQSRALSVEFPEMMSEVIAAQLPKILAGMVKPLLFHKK
Outline: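 Fluorescence polarization competition assays with recombinant human receptors in lysates of baculovirus-infected insect cells. Reactions contained 1% DMSO and ran 1 h at room temperature.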

[2] = molecular target: T3, Glucocorticoid receptor (Homo sapiens) (UniProt P04150); assay: Transactivation activity of glucocorticoid receptor in HFF assessed as induction of aromatase activity by measuring beta-estradiol activity after 18 to 24 hrs by ELISA relative to Dexamethasone
T3 sequence (whole entry): T1 sequence (P04150 whole entry)

Glucocorticoid receptor [3] = molecular target: T1, Glucocorticoid receptor; assay: Displacement of tetramethylrhodamine-labeled Dexamethasone from human recombinant glucocorticoid receptor expressed in baculovirus infected insect cells by fluorescence polarization assay
Glucocorticoid receptor [4] = molecular target: T1, Glucocorticoid receptor; assay: Transactivation activity of glucocorticoid receptor in HFF assessed as induction of aromatase activity by measuring beta-estradiol activity after 18 to 24 hrs by ELISA; details: read-out: EC50
[5] = molecular target: T4, Androgen receptor (Homo sapiens) (UniProt P10275); assay: Displacement of [3H]-testosterone from human recombinant androgen receptor expressed in baculovirus infected insect cells at 1100 nM
T4 sequence (whole entry): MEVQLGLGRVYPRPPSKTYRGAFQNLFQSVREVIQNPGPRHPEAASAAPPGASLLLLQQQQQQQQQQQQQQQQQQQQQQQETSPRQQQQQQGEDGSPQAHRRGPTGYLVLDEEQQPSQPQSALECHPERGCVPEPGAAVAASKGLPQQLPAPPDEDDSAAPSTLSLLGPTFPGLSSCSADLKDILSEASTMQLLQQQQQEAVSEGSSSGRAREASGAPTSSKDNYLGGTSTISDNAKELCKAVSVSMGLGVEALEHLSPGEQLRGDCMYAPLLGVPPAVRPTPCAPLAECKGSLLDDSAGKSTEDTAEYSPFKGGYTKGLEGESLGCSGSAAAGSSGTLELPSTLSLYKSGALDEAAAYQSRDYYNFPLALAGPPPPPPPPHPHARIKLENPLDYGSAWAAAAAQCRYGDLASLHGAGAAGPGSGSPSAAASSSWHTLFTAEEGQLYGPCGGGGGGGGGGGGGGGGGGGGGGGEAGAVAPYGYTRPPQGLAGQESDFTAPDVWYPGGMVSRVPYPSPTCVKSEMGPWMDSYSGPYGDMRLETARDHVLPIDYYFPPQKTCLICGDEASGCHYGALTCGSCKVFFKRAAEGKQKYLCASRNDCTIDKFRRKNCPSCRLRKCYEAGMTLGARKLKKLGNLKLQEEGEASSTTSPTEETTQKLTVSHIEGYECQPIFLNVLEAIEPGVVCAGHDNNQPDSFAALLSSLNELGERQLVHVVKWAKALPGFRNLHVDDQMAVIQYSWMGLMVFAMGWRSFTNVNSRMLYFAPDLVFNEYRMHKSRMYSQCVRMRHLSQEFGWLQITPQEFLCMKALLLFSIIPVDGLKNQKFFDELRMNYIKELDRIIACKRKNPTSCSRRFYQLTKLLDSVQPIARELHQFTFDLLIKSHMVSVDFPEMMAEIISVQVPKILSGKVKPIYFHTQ
Outline: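 Competition of test compound at a single concentration against 10 nM ³H-testosterone for binding to recombinant human AR in lysates of baculovirus-infected cells. Dihydrotestosterone at 2 µM served as the positive control. Results are expressed as % of control.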

Mus musculus [6] = assay: Toxicity in B10.R3 mouse collagen-induced arthritis model assessed as change in serum insulin level at 3 mg/kg, po qd for 5 weeks by ELISA relative to control; assay type: organism-based; set-up: dose 3 mg/kg, route oral; details: in vivo, 840 h
Mus musculus [7] = assay: Toxicity in B10.R3 mouse collagen-induced arthritis model assessed as change in serum free fatty acids level at 3 mg/kg, po qd for 5 weeks relative to control; assay type: organism-based; set-up: dose 3 mg/kg, route oral; details: in vivo, 840 h
Outline: (§1)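 Arthritic B10.RIII CIA mice were dosed orally once daily for 5 weeks. At day 35 they were anesthetized with ketamine (50 mg/kg) and xylazine (15 mg/kg). Body fat was assessed by whole-body density scan. Serum triglycerides were measured by enzymatic kit (Wako L-Type TG-H) and free fatty acids by NEFA-C. Results are expressed as % change versus vehicle and compared by t-test.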

Mus musculus [8] = assay: Antiarthritic activity in B10.R3 mouse collagen-induced arthritis model assessed as AUC of disease progression inhibition at 10 mg/kg, po qd for 5 weeks; assay type: functional; details: B10.R3, 840 h
Outline: (§2)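 B10.RIII mice immunized with porcine type II collagen plus complete Freund's adjuvant were enrolled at the first signs of arthritis. They were dosed orally once daily for 5 weeks; vehicle was 30% Cremophor RH. All four paws were scored 1–4 (maximum 16 per animal). Disease-score AUCs from 10 mice per group were compared with vehicle by Mann–Whitney test.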

Mus musculus [9] = assay: Toxicity in B10.R3 mouse collagen-induced arthritis model assessed as change in serum insulin level at 30 mg/kg, po qd for 5 weeks by ELISA relative to control; assay type: organism-based; set-up: dose 30 mg/kg, route oral; details: in vivo, 840 h
Mus musculus [10] = organism: Mus musculus; assay: animal or person; details: B10.R3, po, 840 h, read-out: INH
Mus musculus [11] = assay: Antiinflammatory activity in mouse plasma assessed as inhibition of LPS-induced TNFalpha production at 10 mg/kg, po administered 1 hr before LPS challenge measured after 1 hr; assay type: functional
Outline: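 Mice received compound orally in Cremophor RH 1 h before LPS challenge. Plasma TNF-α was measured 1 h after challenge. n = 8 per group; doses were 3 and 10 mg/kg.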

Mus musculus [12] = assay: Toxicity in B10.R3 mouse collagen-induced arthritis model assessed as change in serum triglyceride level at 3 mg/kg, po qd for 5 weeks relative to control; assay type: organism-based; set-up: dose 3 mg/kg, route oral; details: in vivo, 840 h; outline: as §1
Mus musculus [13] = assay: Toxicity in B10.R3 mouse collagen-induced arthritis model assessed as change in body fat level at 3 mg/kg, po qd for 5 weeks relative to control; assay type: organism-based; set-up: dose 3 mg/kg, route oral; details: in vivo, 840 h; outline: as §1
Mus musculus [14] = assay: Toxicity in B10.R3 mouse collagen-induced arthritis model assessed as change in body weight at 30 mg/kg, po qd for 5 weeks relative to control; assay type: organism-based; set-up: dose 30 mg/kg, route oral; details: in vivo, 840 h
Mus musculus [15] = assay: Toxicity in B10.R3 mouse collagen-induced arthritis model assessed as change in serum free fatty acids level at 30 mg/kg, po qd for 5 weeks relative to control; assay type: organism-based; set-up: dose 30 mg/kg, route oral; details: in vivo, 840 h; outline: as §1
Mus musculus [16] = assay: Toxicity in B10.R3 mouse collagen-induced arthritis model assessed as change in body fat level at 30 mg/kg, po qd for 5 weeks relative to control; assay type: organism-based; set-up: dose 30 mg/kg, route oral; details: in vivo, 840 h; outline: as §1
Mus musculus [17] = assay: Antiarthritic activity in B10.R3 mouse collagen-induced arthritis model assessed as AUC of disease progression inhibition at 30 mg/kg, po qd for 5 weeks; assay type: functional; details: B10.R3, 840 h; outline: as §2
Mus musculus [18] = assay: Toxicity in B10.R3 mouse collagen-induced arthritis model assessed as change in serum triglyceride level at 30 mg/kg, po qd for 5 weeks relative to control; assay type: organism-based; set-up: dose 30 mg/kg, route oral; details: in vivo, 840 h; outline: as §1
Mus musculus [19] = assay: Toxicity in B10.R3 mouse collagen-induced arthritis model assessed as change in body weight at 3 mg/kg, po qd for 5 weeks relative to control; assay type: organism-based; set-up: dose 3 mg/kg, route oral; details: in vivo, 840 h

Compound | IC50 (Glucocorticoid receptor [1]) | IC50 (Progesterone receptor) | Efficacy [2] | IC50 (Glucocorticoid receptor [3]) | EC50 (Glucocorticoid receptor [4]) | Activity [5] | Activity (Mus musculus [6]) | Activity (Mus musculus [7]) | inhibition in vivo at 10 mg/kg (Mus musculus [8]) | Activity (Mus musculus [9]) | inhibition in vivo at 3 mg/kg (Mus musculus [10]) | inhibition in vivo at 10 mg/kg (Mus musculus [11]) | Activity (Mus musculus [12]) | Activity (Mus musculus [13]) | Activity (Mus musculus [14]) | Activity (Mus musculus [15]) | Activity (Mus musculus [16]) | inhibition in vivo at 30 mg/kg (Mus musculus [17]) | Activity (Mus musculus [18]) | Activity (Mus musculus [19])
COc1ccc(F)cc1C(C)(C)CC(O)(Cc1cc2ccccc2[nH]1)C(F)(F)F (racemic) | 7 nM | 290 nM | 93% | 22 nM | 23 nM | inactive | – | – | – | – | – | – | – | – | – | – | – | – | – | –
C[C@]12C=CC(=O)C=C1CC[C@@H]1[C@@H]2[C@@H](O)C[C@@]2(C)[C@H]1CC[C@]2(O)C(=O)CO [PREDNISOLONE] | – | – | – | – | – | – | 37% | 8% | 62% | 190% | 42% | 84% | -11% | 36% | 9% | 25% | 70% | 80% | 55% | 1.1%
